Converted amounts (≈) assume the structure as drawn. The source made the active and inactive calls.
What was measured:
[1] = tested on: Staphylococcus epidermidis; test: Antimicrobial activity against methicillin-resistant Staphylococcus epidermidis 375 by broth microdilution method; assay type: functional
Summary of the method: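 Broth microdilution in cation-adjusted Mueller-Hinton broth following CLSI procedures. MIC and MBC determined for each strain. For daptomycin the broth was adjusted to 50 μg/ml calcium.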

[2] = tested on: Staphylococcus epidermidis; test: Antimicrobial activity against glycopeptide-intermediate Staphylococcus epidermidis NRS6 by broth microdilution method; assay type: functional
Summary of the method: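 Broth microdilution in cation-adjusted Mueller-Hinton broth following CLSI procedures. MIC and MBC determined for each strain. For daptomycin the broth was adjusted to 50 μg/ml calcium. S. aureus ATCC 29213 served as the test control strain.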

[3] = tested on: Staphylococcus epidermidis; test: Bactericidal activity against methicillin-resistant Staphylococcus epidermidis 375 at 2 times MIC after 24 hrs by time kill analysis; assay type: functional, organism-based
Summary of the method: (§1)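 Time-kill in CAMHB. Overnight culture gave a final inoculum of 5 × 10^5 to 1 × 10^6 CFU/ml. […] Viable counts taken at 0, 4 and 24 h, with carryover removed by dilution. Bactericidal meant at least a 3-log10 CFU/ml fall at 24 h versus the inoculum. Run in duplicate.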

[4] = tested on: Staphylococcus epidermidis; test: Bactericidal activity against glycopeptide-intermediate Staphylococcus epidermidis NRS6 at 2 times MIC after 24 hrs by time kill analysis; assay type: functional, organism-based
Summary of the method: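 Time-kill in CAMHB with a starting inoculum of 5 × 10^5 to 1 × 10^6 CFU/ml from an overnight culture. […] Viable counts at 0, 4 and 24 h, with carryover handled by dilution. Bactericidal was defined as a ≥3-log10 CFU/ml fall at 24 h versus the inoculum. Run in duplicate.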

Oryctolagus cuniculus [5] = test: Cmin in rabbit at 10 mg/kg/day, iv; assay type: ADME, organism-based; design: route intravenous; settings: in vivo
Summary of the method: (§2)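 Rabbits given drug i.v. over 15 min by computer-controlled infusion pump, designed to reproduce human serum PK (6 or 10 mg/kg/day human-equivalent regimens). Mean trough and Cmax measured in serum.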

[6] = Cmax in rabbit at 10 mg/kg/day, iv; assay type: ADME, organism-based, Oryctolagus cuniculus; design: dose 10 mg/kg/day, route intravenous; settings: in vivo; summary of the method: as §2
[7] = tested on: Staphylococcus epidermidis; test: Antimicrobial activity against methicillin-resistant Staphylococcus epidermidis 375 in acute infective endocarditis rabbit model assessed as sterile vegetation level at 6 mg/kg/day, iv after 48 hrs; assay type: functional
Summary of the method: (§3)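 New Zealand White rabbits (2 kg) with catheter-induced aortic valve endocarditis. Infected i.v. 48 h after catheter placement with 1 ml of about 1 × 10^9 CFU/ml. Bacteremia confirmed before therapy. Computer-controlled infusion via the vena cava simulated human PK for 48 h. Killed after 6 further half-lives. Vegetations cultured as log10 CFU/g; sterile meant no growth after one week. 15–17 animals per arm.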

[8] = tested on: Staphylococcus epidermidis; test: Antimicrobial activity against methicillin-resistant Staphylococcus epidermidis 375 in acute infective endocarditis rabbit model assessed as sterile vegetation level at 10 mg/kg/day, iv after 48 hrs; assay type: functional; summary of the method: as §3
[9] = tested on: Staphylococcus epidermidis; test: Antimicrobial activity against glycopeptide-intermediate Staphylococcus epidermidis NRS6 in acute infective endocarditis rabbit model assessed as sterile vegetation level at 6 mg/kg/day, iv after 48 hrs; assay type: functional
Summary of the method: (§4)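 New Zealand White rabbits (2 kg) with catheter-induced aortic valve endocarditis were infected i.v. with 1 ml of about 1 × 10^9 CFU/ml 48 h after catheter placement. Dosing started 48 h after infection by computer-controlled i.v. infusion simulating human PK, given over 15 min for 48 h. Animals were killed after 6 half-lives. Vegetations were cultured and reported as log10 CFU/g. Sterile meant no growth, including 1-week broth culture. 15 to 17 animals per arm.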

[10] = tested on: Staphylococcus epidermidis; test: Antimicrobial activity against glycopeptide-intermediate Staphylococcus epidermidis NRS6 in acute infective endocarditis rabbit model assessed as sterile vegetation level at 10 mg/kg/day, iv after 48 hrs; assay type: functional; summary of the method: as §4
[11] = tested on: Staphylococcus epidermidis; test: Antimicrobial activity against methicillin-resistant Staphylococcus epidermidis 375 in acute infective endocarditis rabbit model assessed as bacterial titer per gram of vegetation at 6 mg/kg/day, iv after 48 hrs; assay type: functional; summary of the method: as §3
[12] = tested on: Staphylococcus epidermidis; test: Antimicrobial activity against glycopeptide-intermediate Staphylococcus epidermidis NRS6 in acute infective endocarditis rabbit model assessed as bacterial titer per gram of vegetation at 6 mg/kg/day, iv after 48 hrs; assay type: functional; summary of the method: as §4
[13] = tested on: Staphylococcus epidermidis; test: Antimicrobial activity against methicillin-resistant Staphylococcus epidermidis 375 in acute infective endocarditis rabbit model assessed as bacterial titer per gram of vegetation at 10 mg/kg/day, iv after 48 hrs; assay type: functional; summary of the method: as §3
[14] = tested on: Staphylococcus epidermidis; test: Antimicrobial activity against glycopeptide-intermediate Staphylococcus epidermidis NRS6 in acute infective endocarditis rabbit model assessed as bacterial titer per gram of vegetation at 10 mg/kg/day, iv after 48 hrs; assay type: functional; summary of the method: as §4
[15] = tested on: Staphylococcus epidermidis; test: Antimicrobial activity against methicillin-resistant Staphylococcus epidermidis isolates; assay type: functional
[16] = Cmax in rabbit at 10 mg/kg, iv; settings: in vivo
[17] = tested on: Staphylococcus epidermidis; test: Bacteriostatic activity against methicillin-resistant Staphylococcus epidermidis 375 at 0.5 times MIC after 24 hrs by time kill analysis; assay type: functional, organism-based; summary of the method: as §1
[18] = tested on: Staphylococcus epidermidis; test: Bacteriostatic activity against glycopeptide-intermediate Staphylococcus epidermidis NRS6 at 0.5 times MIC after 24 hrs by time kill analysis; assay type: functional, organism-based; summary of the method: as §1
[19] = tested on: Staphylococcus epidermidis; test: Bactericidal activity against glycopeptide-intermediate Staphylococcus epidermidis NRS6 assessed as reduction in bacterial CFU at 2 times MIC after 24 hrs by time kill analysis; assay type: functional
[20] = tested on: Staphylococcus epidermidis; test: Antimicrobial activity against methicillin-resistant Staphylococcus epidermidis 375 in acute infective endocarditis rabbit model assessed as sterile vegetation level at 15 mg/kg, iv administered every 12 hrs measured after 48 hrs; assay type: functional; summary of the method: as §3
[21] = tested on: Staphylococcus epidermidis; test: Antimicrobial activity against methicillin-resistant Staphylococcus epidermidis 375 in acute infective endocarditis rabbit model assessed as sterile vegetation level at 15 mg/kg, iv administered every 6 hrs measured after 48 hrs; assay type: functional; summary of the method: as §3
[22] = tested on: Staphylococcus epidermidis; test: Antimicrobial activity against glycopeptide-intermediate Staphylococcus epidermidis NRS6 in acute infective endocarditis rabbit model assessed as sterile vegetation level at 15 mg/kg administered every 12 hrs, iv measured after 48 hrs; assay type: functional; summary of the method: as §3
[23] = tested on: Staphylococcus epidermidis; test: Antimicrobial activity against methicillin-resistant Staphylococcus epidermidis 375 in acute infective endocarditis rabbit model assessed as bacterial titer per gram of vegetation at 15 mg/kg administered every 12 hrs, iv measured after 48 hrs; assay type: functional; summary of the method: as §3
[24] = tested on: Staphylococcus epidermidis; test: Antimicrobial activity against glycopeptide-intermediate Staphylococcus epidermidis NRS6 in acute infective endocarditis rabbit model assessed as bacterial titer per gram of vegetation at 15 mg/kg administered every 12 hrs, iv measured after 48 hrs; assay type: functional; summary of the method: as §3
[25] = tested on: Staphylococcus epidermidis; test: Antimicrobial activity against methicillin-resistant Staphylococcus epidermidis 375 in acute infective endocarditis rabbit model assessed as bacterial titer per gram of vegetation at 15 mg/kg administered every 6 hrs, iv measured after 48 hrs; assay type: functional; summary of the method: as §3
[26] = tested on: Staphylococcus epidermidis; test: Bacteriostatic activity against methicillin-resistant Staphylococcus epidermidis 375 at MIC after 24 hrs by time kill analysis; assay type: functional, organism-based; summary of the method: as §1
[27] = tested on: Staphylococcus epidermidis; test: Bacteriostatic activity against glycopeptide-intermediate Staphylococcus epidermidis NRS6 at MIC after 24 hrs by time kill analysis; assay type: functional, organism-based; summary of the method: as §1
[28] = tested on: Staphylococcus epidermidis; test: Bacteriostatic activity against methicillin-resistant Staphylococcus epidermidis 375 at 2 times MIC after 24 hrs by time kill analysis; assay type: functional, organism-based; summary of the method: as §1
[29] = tested on: Staphylococcus epidermidis; test: Bacteriostatic activity against glycopeptide-intermediate Staphylococcus epidermidis NRS6 at 2 times MIC after 24 hrs by time kill analysis; assay type: functional, organism-based; summary of the method: as §1
Oryctolagus cuniculus [30] = test: Cmin in methicillin-resistant Staphylococcus epidermidis 375 infected rabbit at 60 mg/kg, iv; settings: in vivo

With CCCCCCCCCC(=O)N[C@@H](Cc1c[nH]c2ccccc12)C(=O)N[C@H](CC(N)=O)C(=O)N[C@@H](CC(=O)O)C(=O)N[C@@H]1C(=O)NCC(=O)N[C@@H](CCCN)C(=O)N[C@@H](CC(=O)O)C(=O)N[C@H](C)C(=O)N[C@@H](CC(=O)O)C(=O)NCC(=O)N[C@H](CO)C(=O)N[C@@H]([C@H](C)CC(=O)O)C(=O)N[C@@H](CC(=O)c2ccccc2N)C(=O)O[C@@H]1C the MBC [1] was 1 µg/mL (≈ 0.617 µM), the MIC [1] was 0.5 µg/mL (≈ 0.309 µM) and the MBC [2] was 4 µg/mL (≈ 2.47 µM). For the same compound, the MIC [2] was 2 µg/mL (≈ 1.23 µM), the Activity [3] was “Active” and the Activity [4] was “Active”. For the same compound, the Cmin (Oryctolagus cuniculus [5]) was 18.04 µg/mL, the Cmax [6] was 146 µg/mL and the Activity [7] was 60%. It also gave an Activity [8] of 73%, an Activity [9] of 6% and an Activity [10] of 0%. For the same compound, the log10cfu [11] was 0, the log10cfu [12] was 3.7 and the log10cfu [13] was 0. The log10cfu [14] was 3.9, the MIC [15] was at least 2 µg/mL and the Cmax [16] was 146 µg/mL.

CO[C@H]1/C=C/O[C@@]2(C)Oc3c(C)c(O)c4c(O)c(c(/C=N/N5CCN(C)CC5)c(O)c4c3C2=O)NC(=O)/C(C)=C\C=C\[C@H](C)[C@H](O)[C@@H](C)[C@@H](O)[C@@H](C)[C@H](OC(C)=O)[C@@H]1C [RIFAMPIN] showed an MBC [2] of over 0.25 µg/mL and an MIC [2] of 0.008 µg/mL (≈ 0.00972 µM).

With CN[C@H](CC(C)C)C(=O)N[C@H]1C(=O)N[C@@H](CC(N)=O)C(=O)N[C@H]2C(=O)N[C@H]3C(=O)N[C@H](C(=O)N[C@H](C(=O)O)c4cc(O)cc(O)c4-c4cc3ccc4O)[C@H](O)c3ccc(c(Cl)c3)Oc3cc2cc(c3O[C@@H]2O[C@H](CO)[C@@H](O)[C@H](O)[C@H]2O[C@H]2C[C@](C)(N)[C@H](O)[C@H](C)O2)Oc2ccc(cc2Cl)[C@H]1O [VANCOMYCIN] the MBC [1] was 4 µg/mL (≈ 2.76 µM), the MBC [2] was 16 µg/mL (≈ 11 µM) and the MIC [2] was 8 µg/mL (≈ 5.52 µM). The Activity [17] was “Active”, the Activity [18] was “Active” and the “fold change (FC)” value [19] was 2.8. For the same compound, the Activity [20] was 19%, the Activity [21] was 33% and the Activity [22] was 0%. It also gave a log10cfu [23] of 2, a log10cfu [24] of 7.1 and a log10cfu [25] of 2. For the same compound, the Activity [26] was “Active”, the Activity [27] was “Active” and the Activity [28] was “Active”. For the same compound, the Activity [29] was “Active” and the Cmin (Oryctolagus cuniculus [30]) was 20 µg/mL.

Compound GENTAMICIN has an MIC [2] of 64 µg/mL.

From ChEMBL document CHEMBL1275602, “Daptomycin is effective for treatment of experimental endocarditis due to methicillin-resistant and glycopeptide-intermediate Staphylococcus epidermidis” (Antimicrob Agents Chemother, 2010)
